Assay [1] can be described thus: Selectivity ratio of IC50 for bovine recombinant eNOS to IC50 for mouse recombinant iNOS.
Assay [2] concerns the target T1, Nitric oxide synthase, inducible (Mus musculus, UniProt P29477).
T1 sequence (P29477 whole entry): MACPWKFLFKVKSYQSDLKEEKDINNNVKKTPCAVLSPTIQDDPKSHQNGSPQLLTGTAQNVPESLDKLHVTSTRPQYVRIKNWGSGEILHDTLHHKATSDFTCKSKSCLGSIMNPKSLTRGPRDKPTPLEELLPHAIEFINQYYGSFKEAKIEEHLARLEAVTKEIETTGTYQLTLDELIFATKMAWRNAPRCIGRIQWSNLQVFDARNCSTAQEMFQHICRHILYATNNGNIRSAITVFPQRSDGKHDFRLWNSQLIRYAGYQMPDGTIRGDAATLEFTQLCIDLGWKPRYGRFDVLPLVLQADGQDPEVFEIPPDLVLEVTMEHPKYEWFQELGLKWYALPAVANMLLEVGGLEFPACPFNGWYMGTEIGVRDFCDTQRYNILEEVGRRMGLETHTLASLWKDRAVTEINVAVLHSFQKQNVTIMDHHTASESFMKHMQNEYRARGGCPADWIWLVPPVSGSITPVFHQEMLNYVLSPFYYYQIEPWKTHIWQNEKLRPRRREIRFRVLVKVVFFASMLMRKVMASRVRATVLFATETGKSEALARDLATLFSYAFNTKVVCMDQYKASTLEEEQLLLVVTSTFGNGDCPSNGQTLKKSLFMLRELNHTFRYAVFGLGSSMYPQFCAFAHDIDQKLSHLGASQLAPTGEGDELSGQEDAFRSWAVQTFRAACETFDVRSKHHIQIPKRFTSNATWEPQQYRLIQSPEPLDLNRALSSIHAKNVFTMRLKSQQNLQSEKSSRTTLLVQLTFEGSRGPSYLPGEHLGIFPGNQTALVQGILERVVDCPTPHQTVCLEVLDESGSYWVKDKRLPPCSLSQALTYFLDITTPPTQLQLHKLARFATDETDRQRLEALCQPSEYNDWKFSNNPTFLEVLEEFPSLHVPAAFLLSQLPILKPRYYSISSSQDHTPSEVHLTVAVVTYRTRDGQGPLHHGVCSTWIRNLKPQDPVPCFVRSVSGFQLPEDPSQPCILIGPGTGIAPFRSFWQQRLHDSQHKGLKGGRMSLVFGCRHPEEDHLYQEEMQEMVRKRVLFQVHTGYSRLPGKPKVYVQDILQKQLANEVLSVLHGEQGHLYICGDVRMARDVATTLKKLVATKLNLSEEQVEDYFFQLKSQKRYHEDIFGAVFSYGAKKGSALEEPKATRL
As to the kind of experiment: Inhibition of mouse recombinant iNOS using [3H]L-arginine substrate assessed as formation of [3H]L-citruline by liquid scintillation counting analysis. The gist of the method:
(§1)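 Recombinant enzyme inhibition was read as [3H]L-citrulline formed from [3H]L-arginine. Each inhibitor was tested at seven concentrations in triplicate, with IC50 given as mean ± SD. Selectivity is the eNOS IC50 divided by the iNOS IC50.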

The next assay addresses T2, Nitric oxide synthase 3 (Bos taurus, UniProt P29473).
T2 sequence (P29473 whole entry): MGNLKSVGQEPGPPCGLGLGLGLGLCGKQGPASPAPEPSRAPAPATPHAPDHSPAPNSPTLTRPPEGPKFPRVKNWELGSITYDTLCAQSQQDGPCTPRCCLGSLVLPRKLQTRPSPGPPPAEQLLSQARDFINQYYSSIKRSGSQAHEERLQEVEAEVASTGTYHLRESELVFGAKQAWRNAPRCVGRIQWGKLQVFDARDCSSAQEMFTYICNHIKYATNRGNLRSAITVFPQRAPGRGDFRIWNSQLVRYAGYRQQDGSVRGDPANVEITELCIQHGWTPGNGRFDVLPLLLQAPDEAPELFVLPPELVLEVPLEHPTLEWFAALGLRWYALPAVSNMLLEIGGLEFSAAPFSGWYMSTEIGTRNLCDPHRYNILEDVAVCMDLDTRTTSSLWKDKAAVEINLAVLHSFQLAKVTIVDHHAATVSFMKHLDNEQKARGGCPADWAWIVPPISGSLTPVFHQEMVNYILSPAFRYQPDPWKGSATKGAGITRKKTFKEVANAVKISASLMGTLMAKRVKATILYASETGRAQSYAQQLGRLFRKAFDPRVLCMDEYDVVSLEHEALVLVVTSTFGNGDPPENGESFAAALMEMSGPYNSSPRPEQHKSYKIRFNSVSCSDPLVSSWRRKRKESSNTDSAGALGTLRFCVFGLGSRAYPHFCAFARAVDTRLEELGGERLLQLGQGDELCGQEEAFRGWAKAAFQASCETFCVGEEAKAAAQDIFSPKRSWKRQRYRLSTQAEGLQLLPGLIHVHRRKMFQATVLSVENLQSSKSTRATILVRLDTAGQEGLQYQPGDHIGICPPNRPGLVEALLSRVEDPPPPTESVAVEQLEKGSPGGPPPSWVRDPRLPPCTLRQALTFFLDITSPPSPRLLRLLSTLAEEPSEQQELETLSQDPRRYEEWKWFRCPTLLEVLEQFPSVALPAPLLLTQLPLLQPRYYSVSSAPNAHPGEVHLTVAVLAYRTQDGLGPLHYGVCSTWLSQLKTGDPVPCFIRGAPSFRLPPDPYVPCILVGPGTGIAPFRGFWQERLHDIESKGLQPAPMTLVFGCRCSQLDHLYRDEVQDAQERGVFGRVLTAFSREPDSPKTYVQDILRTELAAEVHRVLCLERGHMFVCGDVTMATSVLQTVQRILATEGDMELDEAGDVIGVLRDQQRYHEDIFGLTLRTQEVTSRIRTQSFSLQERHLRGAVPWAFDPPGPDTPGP
As to the kind of experiment: Inhibition of bovine recombinant eNOS using [3H]L-arginine substrate assessed as formation of [3H]L-citruline by liquid scintillation counting analysis. The gist of the method:
as §1

Assay [3] is filed under the species Rattus norvegicus. The experiment in a line: Reduction of Ach-mediated NO-dependent precontracted Sprague-Dawley rat mesenteric vascular artery vasorelaxation measured at 1 uM/30 mins preincubation. It counts as functional, organism-based. The gist of the method: (§2)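 Mesenteric arteries were isolated from SD rats and precontracted to ~80% of maximal constriction with 10 μM NA. The inhibitor was preincubated for 30 min, then ACh dose-response curves were run (0.01–3 μM/30 s) against control, followed by L-NAME (100 μM). Data are mean ± SEM of duplicates from four independent experiments, analysed by two-way repeated-measures ANOVA.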

Assay [4] is filed under the species Rattus norvegicus. The experiment in a line: Induction of NA-induced LPS-treated Sprague-Dawley rat mesenteric vascular artery vasoconstriction effect measured at 1 uM/30 mins preincubation relative to basal level. The class given is functional, organism-based. The gist of the method:
(§3)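 Mesenteric arteries came from SD rats injected with LPS. NA dose-response curves (10 nM–10 μM) were recorded before and after 30 min preincubation with inhibitor. Read-outs were peak perfusion pressure (mmHg) and duration as AUC (mmHg × sec). Data are mean ± SEM of duplicates from four independent experiments.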

The species named for assay [5] is Rattus norvegicus. The experiment in a line: Reduction of Ach-mediated NO-dependent precontracted Sprague-Dawley rat mesenteric vascular artery vasorelaxation measured at 0.85 uM/30 mins preincubation. The class given is functional, organism-based. The gist of the method: as §2
For assay [6], the species on record is Rattus norvegicus. As to the kind of experiment: Induction of NA-induced LPS-treated Sprague-Dawley rat mesenteric vascular artery vasoconstriction effect measured at 100 uM/30 mins preincubation. It counts as functional, organism-based. The gist of the method:
as §3

For assay [7], the species on record is Rattus norvegicus. The experiment in a line: Reduction of Ach-mediated NO-dependent precontracted Sprague-Dawley rat mesenteric vascular artery vasorelaxation measured at 0.43 uM/30 mins preincubation. The class given is functional, organism-based. The gist of the method: as §2
The species named for assay [8] is Rattus norvegicus. As to the kind of experiment: Induction of NA-induced LPS-treated Sprague-Dawley rat mesenteric vascular artery vasoconstriction effect measured at 0.43 uM/30 mins preincubation relative to basal level. The class given is functional, organism-based. The gist of the method: as §3
Assay [9] is filed under the species Rattus norvegicus. The experiment in a line: Induction of NA-induced LPS-treated Sprague-Dawley rat mesenteric vascular artery vasoconstriction effect measured at 0.43 uM/30 mins preincubation. It counts as functional, organism-based. The gist of the method: as §3
For assay [10], the species on record is Rattus norvegicus. As to the kind of experiment: Reduction of Ach-mediated NO-dependent precontracted Sprague-Dawley rat mesenteric vascular artery vasorelaxation measured up to 0.7 uM/30 mins preincubation. The class given is functional, organism-based. The gist of the method:
as §2

For assay [11], the species on record is Rattus norvegicus. The experiment in a line: Induction of NA-induced LPS-treated Sprague-Dawley rat mesenteric vascular artery vasoconstriction effect measured at 1 uM/30 mins preincubation. The class given is functional, organism-based. The gist of the method: as §3
Assay [12] is filed under the species Rattus norvegicus. The experiment in a line: Reduction of Ach-mediated NO-dependent precontracted Sprague-Dawley rat mesenteric vascular artery vasorelaxation measured at 100 uM/30 mins preincubation. The class given is functional, organism-based. The gist of the method: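 Isolated SD rat mesenteric arteries precontracted with 10 μM NA to about 80% of maximal vasoconstriction. Preincubation 30 min at 100 μM, then dose-response to ACh (0.01–3 μM/30 s) for NO-dependent (eNOS-mediated) vasorelaxation, compared with control curve. Mean ± SEM of duplicates, four independent experiments; two-way repeated-measures ANOVA.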

The species named for assay [13] is Rattus norvegicus. As to the kind of experiment: Reduction of Ach-mediated NO-dependent precontracted Sprague-Dawley rat mesenteric vascular artery vasorelaxation measured at 1 to 1.2 uM/30 mins preincubation. The class given is functional, organism-based. The gist of the method: as §2
For assay [14], the species on record is Rattus norvegicus. The experiment in a line: Induction of NA-induced LPS-treated Sprague-Dawley rat mesenteric vascular artery vasoconstriction effect measured at 100 uM/30 mins preincubation relative to basal level. The class given is functional, organism-based.

Activity calls are given as the source filed them. No cut-off for these calls is given here.

In general, IC50 refers to the concentration needed to halve the response being measured. As for `CC(=N)NCc1cccc(CNC(=O)c2ccc(C(=O)O)cc2)c1`, the Ratio IC50 in assay [1] stood at 550. In addition, the values for the half-inhibitory concentration (IC50) (in assay [2]; at Nitric oxide synthase 3) were 0.165 µM and 90.8 µM, respectively.

For the compound `CC(=N)NCc1cccc(CNC(=O)CCCN)c1`, in assay [2], the IC50 is more than 10 µM.

With `CC(=N)NCc1cccc(CN)c1` [1400W], the IC50 in assay [2] stood at 0.1 µM. Moreover, the inhibition result in the assay listed under Rattus norvegicus [3] was “inactive”. For the same compound, the outcome in the assay listed under Rattus norvegicus [4] was Active.

Consider `CC(=N)NCc1cccc(CNC(=O)CCC(=O)O)c1`, for which the Ratio IC50 in assay [1] is more than 2300. The result in the assay filed under Rattus norvegicus [5], in the assay listed under Rattus norvegicus [6], in the assay listed under Rattus norvegicus [8], in the assay filed under Rattus norvegicus [9], in the assay filed under Rattus norvegicus [11] and in the assay filed under Rattus norvegicus [13] was Active. The IC50 in assay [2] is 0.428 µM; on Nitric oxide synthase 3 it was more than 1000 µM. Moreover, the inhibition result in the assay filed under Rattus norvegicus [7], in the assay filed under Rattus norvegicus [10] and in the assay filed under Rattus norvegicus [12] was “inactive” in each case.

In the case of `COC(=O)[C@@H](N)CCCNC(=N)N[N+](=O)[O-]`, the outcome in the assay filed under Rattus norvegicus [14] was Active. In the assay filed under Rattus norvegicus [12], the inhibition entry is “Active”.

For `CC(=N)NCc1cccc(CNC(=O)CN)c1`, in assay [2], the IC50 is more than 10 µM.

Turning to `CC(=N)NCc1cccc(CNC(=O)CC(=O)O)c1`, the IC50 in [2] was more than 10 µM.

Regarding `CC(=N)NCc1cccc(CN(Cc2ccc([N+](=O)[O-])cc2)Cc2ccc([N+](=O)[O-])cc2)c1`, in assay [1], the Ratio IC50 stood at 200. Also, the IC50 in assay [2] stood at 0.5 µM; at Nitric oxide synthase 3, 100 µM.

As for `CC(=N)NCc1cccc(CNC(=O)CCN)c1`, the IC50 in [2] is more than 10 µM.

Consider `CC(=N)NCc1cccc(CNCc2ccccc2[N+](=O)[O-])c1`, for which the Ratio IC50 in [1] worked out at 300. Also, the half-inhibitory concentration (IC50) in assay [2] is 0.1 µM; on Nitric oxide synthase 3, 30 µM.
